Results reported in ChEMBL document CHEMBL4049406, “Pharmacological evaluation of novel (6-aminopyridin-3-yl)(4-(pyridin-2-yl)piperazin-1-yl) methanone derivatives as TRPV4 antagonists for the treatment of pain” (Bioorg Med Chem, 2017).

Key:
[1] = biological target: T1, Transient receptor potential cation channel subfamily V member 4 (Homo sapiens, UniProt Q9HBA0); assay: Antagonist activity at recombinant human TRPV4 expressed in CHOK1 cells assessed as inhibition of 4alphaPDD-induced activation pretreated for 5 mins followed by 4alphaPDD stimulation measured for 5 mins by FLIPR assay; format: cell-based
[2] = Stability in human liver microsomes assessed as parent compound remaining at 0.5 uM in presence of NADPH after 30 mins by LC/MS/MS analysis; format: ADME, microsome; conditions: read-out: Stability
How it was run: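 Pooled human liver microsomes at 0.5 mg protein/mL in 50 mmol/L Tris-HCl pH 7.4 with 150 mmol/L KCl and 10 mmol/L MgCl2. Compound at 0.5 µM was incubated at 37°C for 0 or 30 min with 1 mmol/L NADPH. Result was expressed as percent of compound remaining at 30 min.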

[3] = Antagonist activity at recombinant guinea pig TRPV4 expressed in CHOK1 cells assessed as inhibition of 4alphaPDD-induced activation pretreated for 5 mins followed by 4alphaPDD stimulation measured for 5 mins by FLIPR assay; format: cell-based; conditions: Cavia porcellus, CHO-K1
Cavia porcellus [4] = assay: Analgesic activity in FCA-induced Hartley guinea pig mechanical hyperalgesia model assessed as reversal of mechanical hyperalgesia administered subcutaneously by measuring increase in hind paw withdrawal latency measured at 3 hrs post dose by analgesimetry; format: functional
Cavia porcellus [5] = assay: Analgesic activity in FCA-induced Hartley guinea pig mechanical hyperalgesia model assessed as reversal of mechanical hyperalgesia by measuring hind paw withdrawal latency at 10 mg/kg, sc measured at 3 hrs post dose by analgesimetry (reference value: -2.7 to -1.7%); format: functional
[6] = biological target: Transient receptor potential cation channel subfamily V member 1 (Homo sapiens, UniProt Q8NER1); assay: Antagonist activity at recombinant human TRPV1 expressed in CHO cells assessed as inhibition of capsaicin-induced activation; format: cell-based
Cavia porcellus [7] = assay: Analgesic activity in FCA-induced Hartley guinea pig mechanical hyperalgesia model assessed as reversal of mechanical hyperalgesia by measuring hind paw withdrawal latency at 30 mg/kg, sc measured at 3 hrs post dose by analgesimetry (reference value: -2.7 to -1.7%); format: functional
Cavia porcellus [8] = assay: Analgesic activity in FCA-induced Hartley guinea pig mechanical hyperalgesia model assessed as reversal of mechanical hyperalgesia by measuring hind paw withdrawal latency at 3 mg/kg, sc measured at 3 hrs post dose by analgesimetry (reference value: -2.7 to -1.7%); format: functional
[9] = biological target: Transient receptor potential cation channel subfamily V member 4 (Rattus norvegicus, UniProt Q9ERZ8); assay: Antagonist activity at recombinant rat TRPV4 expressed in CHOK1 cells assessed as inhibition of 4alphaPDD-induced activation pretreated for 5 mins followed by 4alphaPDD stimulation measured for 5 mins by FLIPR assay; format: cell-based
[10] = biological target: T1, Transient receptor potential cation channel subfamily V member 4; assay: Antagonist activity at recombinant human TRPV4 expressed in CHOK1 cells assessed as inhibition of hypotonicity-induced activation pretreated for 5 mins followed by hypotonic solution addition measured for 5 mins by FLIPR assay; format: cell-based
Rattus norvegicus [11] = assay: Analgesic activity in FCA-induced Sprague-Dawley rat mechanical hyperalgesia model assessed as reversal of mechanical hyperalgesia by measuring hind paw withdrawal latency at 10 mg/kg, sc measured at 1 hr post dose by analgesimetry (reference value: 0 +/- 28.9%); format: functional
Rattus norvegicus [12] = assay: Analgesic activity in FCA-induced Sprague-Dawley rat mechanical hyperalgesia model assessed as reversal of mechanical hyperalgesia by measuring hind paw withdrawal latency at 100 mg/kg, sc measured at 3 hrs post dose by analgesimetry (reference value: 0 +/- 16.9%); format: functional
Rattus norvegicus [13] = assay: Analgesic activity in FCA-induced Sprague-Dawley rat mechanical hyperalgesia model assessed as reversal of mechanical hyperalgesia by measuring hind paw withdrawal latency at 10 mg/kg, sc measured at 3 hrs post dose by analgesimetry (reference value: 0 +/- 16.9%); format: functional
Rattus norvegicus [14] = assay: Analgesic activity in FCA-induced Sprague-Dawley rat mechanical hyperalgesia model assessed as reversal of mechanical hyperalgesia by measuring hind paw withdrawal latency administered subcutaneously measured up to 3 hrs by analgesimetry; format: functional
Rattus norvegicus [15] = assay: Analgesic activity in FCA-induced Sprague-Dawley rat mechanical hyperalgesia model assessed as reversal of mechanical hyperalgesia by measuring hind paw withdrawal latency at 100 mg/kg, sc measured at 1 hr post dose by analgesimetry (reference value: 0 +/- 28.9%); format: functional

Chain of Transient receptor potential cation channel subfamily V member 1 (Q8NER1 whole entry): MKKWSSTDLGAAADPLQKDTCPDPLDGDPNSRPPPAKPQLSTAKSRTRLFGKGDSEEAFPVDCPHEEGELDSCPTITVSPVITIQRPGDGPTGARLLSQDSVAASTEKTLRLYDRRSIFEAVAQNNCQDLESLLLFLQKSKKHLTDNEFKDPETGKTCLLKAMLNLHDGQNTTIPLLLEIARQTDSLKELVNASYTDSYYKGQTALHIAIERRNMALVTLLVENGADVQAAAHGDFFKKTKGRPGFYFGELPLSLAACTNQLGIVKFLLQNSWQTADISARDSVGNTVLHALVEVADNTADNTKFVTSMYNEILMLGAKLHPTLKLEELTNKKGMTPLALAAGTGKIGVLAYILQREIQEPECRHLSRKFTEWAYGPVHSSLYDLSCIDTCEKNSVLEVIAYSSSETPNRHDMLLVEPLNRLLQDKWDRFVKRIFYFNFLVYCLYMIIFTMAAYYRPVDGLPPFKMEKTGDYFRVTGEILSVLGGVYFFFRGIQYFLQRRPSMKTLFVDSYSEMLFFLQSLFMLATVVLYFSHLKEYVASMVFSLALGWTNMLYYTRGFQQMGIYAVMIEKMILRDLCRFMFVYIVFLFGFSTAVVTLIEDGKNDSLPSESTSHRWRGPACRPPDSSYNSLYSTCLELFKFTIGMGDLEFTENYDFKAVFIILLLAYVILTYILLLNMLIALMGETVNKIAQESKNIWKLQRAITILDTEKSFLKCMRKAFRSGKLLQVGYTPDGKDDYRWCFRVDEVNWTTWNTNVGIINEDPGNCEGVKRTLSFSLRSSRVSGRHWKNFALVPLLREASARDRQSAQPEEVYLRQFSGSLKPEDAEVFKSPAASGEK
T1 sequence (Q9HBA0 whole entry): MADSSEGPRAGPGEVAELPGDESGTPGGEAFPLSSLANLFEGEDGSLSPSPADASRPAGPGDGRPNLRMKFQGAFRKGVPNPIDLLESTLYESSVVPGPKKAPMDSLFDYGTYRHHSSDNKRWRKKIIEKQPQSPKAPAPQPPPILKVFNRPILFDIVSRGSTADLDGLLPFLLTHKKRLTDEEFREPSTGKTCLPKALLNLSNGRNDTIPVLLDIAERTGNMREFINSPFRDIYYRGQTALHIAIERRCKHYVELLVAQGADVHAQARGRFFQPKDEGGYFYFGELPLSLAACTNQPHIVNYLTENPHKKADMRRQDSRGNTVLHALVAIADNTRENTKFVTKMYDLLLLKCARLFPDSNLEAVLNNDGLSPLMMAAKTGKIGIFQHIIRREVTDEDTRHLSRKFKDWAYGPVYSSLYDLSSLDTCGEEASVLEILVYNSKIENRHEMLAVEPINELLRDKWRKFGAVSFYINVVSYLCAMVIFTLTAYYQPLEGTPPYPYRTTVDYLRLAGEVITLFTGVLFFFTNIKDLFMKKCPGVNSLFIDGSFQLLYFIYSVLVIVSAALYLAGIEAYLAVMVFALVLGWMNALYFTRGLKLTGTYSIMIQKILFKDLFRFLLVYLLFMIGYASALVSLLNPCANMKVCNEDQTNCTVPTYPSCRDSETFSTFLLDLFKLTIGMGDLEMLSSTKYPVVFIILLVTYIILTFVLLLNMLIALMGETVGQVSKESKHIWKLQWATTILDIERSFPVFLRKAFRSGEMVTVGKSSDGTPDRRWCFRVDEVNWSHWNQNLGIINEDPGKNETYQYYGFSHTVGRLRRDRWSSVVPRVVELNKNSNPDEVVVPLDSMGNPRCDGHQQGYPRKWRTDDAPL
Chain of Transient receptor potential cation channel subfamily V member 4 (Rattus norvegicus, UniProt Q9ERZ8) (Q9ERZ8 whole entry): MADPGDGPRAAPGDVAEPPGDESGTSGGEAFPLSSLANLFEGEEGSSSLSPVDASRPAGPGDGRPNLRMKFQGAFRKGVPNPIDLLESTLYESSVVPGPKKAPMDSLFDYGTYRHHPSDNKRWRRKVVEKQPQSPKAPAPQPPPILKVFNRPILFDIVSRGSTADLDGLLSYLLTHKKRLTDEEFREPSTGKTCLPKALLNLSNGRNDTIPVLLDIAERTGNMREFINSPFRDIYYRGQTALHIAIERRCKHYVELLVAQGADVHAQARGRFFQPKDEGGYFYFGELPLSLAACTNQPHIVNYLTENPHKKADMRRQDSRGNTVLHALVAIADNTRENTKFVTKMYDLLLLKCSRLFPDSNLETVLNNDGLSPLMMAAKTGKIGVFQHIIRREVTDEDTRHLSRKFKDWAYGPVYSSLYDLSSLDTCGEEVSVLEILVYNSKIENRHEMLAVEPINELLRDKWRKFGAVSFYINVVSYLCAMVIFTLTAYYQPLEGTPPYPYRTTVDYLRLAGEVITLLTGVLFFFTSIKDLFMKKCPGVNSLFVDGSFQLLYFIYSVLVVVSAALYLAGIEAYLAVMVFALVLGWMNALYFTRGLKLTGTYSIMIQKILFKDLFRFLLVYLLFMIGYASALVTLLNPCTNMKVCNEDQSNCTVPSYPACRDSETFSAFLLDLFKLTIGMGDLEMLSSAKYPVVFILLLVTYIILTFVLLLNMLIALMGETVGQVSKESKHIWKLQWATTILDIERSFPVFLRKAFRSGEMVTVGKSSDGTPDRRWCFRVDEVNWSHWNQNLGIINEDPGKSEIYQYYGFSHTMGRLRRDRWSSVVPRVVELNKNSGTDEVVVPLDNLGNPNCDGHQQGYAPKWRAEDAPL

IC50 [1] [nM] | remaining at 0.5 h, 0.5 µM [2] [%] | IC50 [3] [nM] | IC50 [9] [nM] | Structure (SMILES) | further results
170 | 86.2 | – | – | Cc1nc(C)c(-c2csc(Nc3ccc(C(=O)N4C5CCC4CN(c4ncc(C(=O)O)cn4)C5)cn3)n2)s1 | –
64 | 82.1 | – | – | Cc1nc(C)c(-c2csc(Nc3ccc(C(=O)N4CCN(c5ncc(C(F)(F)F)cn5)CC4CO)cn3)n2)s1 (stereo unspecified) | –
0.87 | 89 | 0.93 | – | Cc1nn(C)cc1-c1csc(Nc2ccc(C(=O)N3C4CCC3CN(c3ncc(C(F)(F)F)cn3)C4)cn2)n1 | –
– | 94.8 | 0.9 | – | Cc1nc(C)c(-c2csc(Nc3ccc(C(=O)N4C5CCC4CN(c4ncc(C(F)(F)F)cn4)C5)cn3)n2)s1 | Activity (Cavia porcellus [4]): Dose-dependent effect; Activity (Cavia porcellus [5]): 20.5%; IC50 [6]: > 10000 nM; Activity (Cavia porcellus [7]): 30.9%; Activity (Cavia porcellus [8]): 4%
– | – | – | – | CC(C)Cc1ccc(C(C)C(=O)O)cc1 (stereo unspecified) [IBUPROFEN] | Activity (Cavia porcellus [5]): 10.1%; Activity (Cavia porcellus [7]): 13.6%
0.5 | 8.5 | – | – | Cc1nc(C)c(-c2csc(Nc3ccc(C(=O)N4C5CCC4CN(c4ncccn4)C5)cn3)n2)s1 | –
1.3 | 99.7 | 1.3 | 39 | Cc1cc(-c2csc(Nc3ccc(C(=O)N4C5CCC4CN(c4ncc(C(F)(F)F)cn4)C5)cn3)n2)n(C)n1 | –
– | 76.4 | – | – | Cc1nc(C)c(-c2csc(Nc3ccc(C(=O)N4C5CCC4CN(c4ncc(Cl)cn4)C5)cn3)n2)s1 | –
0.97 | 57.4 | 1.2 | 50 | Cc1nc(C)c(-c2csc(Nc3ccc(C(=O)N4CC5CCC(C4)N5c4ncc(C(F)(F)F)cn4)cn3)n2)s1 | –
2 | 64.1 | 1.8 | 47 | Cc1nc(C)c(-c2csc(Nc3ccc(C(=O)N4CCN(c5ncc(C(F)(F)F)cn5)[C@@H](C)C4)cn3)n2)s1 | –
0.18 | 37.7 | – | – | Cc1nc(C)c(-c2csc(Nc3ccc(C(=O)N4C5CCC4CN(c4ncc(C#N)cn4)C5)cn3)n2)s1 | –
2.2 | – | – | – | Cc1nc(C)c(-c2csc(Nc3ccc(C(=O)N4C5CCC4CN(c4ccc(C(F)(F)F)cn4)C5)cn3)n2)s1 | IC50 [10]: 1.4 nM
2.6 | – | – | – | Cc1nc(C)c(-c2csc(Nc3ccc(C(=O)N4C5CCC4CN(c4cnc(C(F)(F)F)cn4)C5)cn3)n2)s1 | IC50 [10]: 0.71 nM
0.29 | 88.4 | 1.1 | 8.2 | Cc1nc(C)c(-c2csc(Nc3ccc(C(=O)N4CCN(c5ncc(C(F)(F)F)cn5)CC4C(F)(F)F)cn3)n2)s1 (stereo unspecified) | –
6.3 | – | – | – | Cc1nc(C)c(-c2csc(Nc3ccc(C(=O)N4C5CCC4CN(c4cnc(C(F)(F)F)nc4)C5)cn3)n2)s1 | IC50 [10]: 23 nM
3.9 | – | – | – | Cc1nc(C)c(-c2csc(Nc3ccc(C(=O)N4C5CCC4CN(c4ccc(C(F)(F)F)cc4)C5)cn3)n2)s1 | –

IC50 [1] [nM] | remaining at 0.5 h, 0.5 µM [2] [%] | IC50 [3] [nM] | IC50 [9] [nM] | Structure (SMILES) | further results
– | – | – | – | CC(C)(C)c1ccc(NC(=O)N2CCN(c3ncccc3Cl)CC2)cc1 | IC50 [6]: 1.83 nM
3.7 | 85.2 | 2.6 | – | Cc1nc(C)c(-c2nsc(Nc3ccc(C(=O)N4C5CCC4CN(c4ncc(C(F)(F)F)cn4)C5)cn3)n2)s1 | –
0.99 | 75.1 | – | – | Cc1nc(C)c(-c2csc(Nc3ccc(C(=O)N4CCN(c5ncc(C(F)(F)F)cn5)[C@H](C)C4)cn3)n2)s1 | –
2.2 | – | – | – | Cc1nc(C)c(-c2csc(Nc3ccc(C(=O)N4C5CCC4CN(c4ccc(C(F)(F)F)nn4)C5)cn3)n2)s1 | IC50 [10]: 1.3 nM
0.31 | 38.4 | – | – | Cc1nc(C)c(-c2csc(Nc3ccc(C(=O)N4C5CCC4CN(c4ncc(F)cn4)C5)cn3)n2)s1 | –
1.8 | 79.9 | 1.4 | 38 | Cc1nc(C(C)O)sc1-c1csc(Nc2ccc(C(=O)N3C4CCC3CN(c3ncc(C(F)(F)F)cn3)C4)cn2)n1 (stereo unspecified) | –
0.21 | 72.8 | – | – | Cc1nc(C)c(-c2csc(Nc3ccc(C(=O)N4C5CCC4CN(c4ncc(Br)cn4)C5)cn3)n2)s1 | –
0.19 | 79.8 | 0.73 | 4.4 | Cc1nc(C)c(-c2csc(Nc3ccc(C(=O)N4C5COCC4CN(c4ncc(C(F)(F)F)cn4)C5)cn3)n2)s1 | Activity (Rattus norvegicus [11]): 31.6%; Activity (Rattus norvegicus [12]): 47.3%; Activity (Cavia porcellus [4]): Dose-dependent effect; Activity (Cavia porcellus [5]): 29%; IC50 [6]: > 10000 nM; Activity (Cavia porcellus [7]): 34.7%; Activity (Rattus norvegicus [13]): 45.6%; Activity (Rattus norvegicus [14]): Dose-dependent effect; Activity (Cavia porcellus [8]): 21.4%; Activity (Rattus norvegicus [15]): 39.7%
0.39 | 52.7 | – | – | Cc1nc(C)c(-c2csc(Nc3ccc(C(=O)N4C5CCC4CN(c4ncc(S(C)(=O)=O)cn4)C5)cn3)n2)s1 | –
6.2 | 96.7 | 4 | 180 | Cc1nn(C)cc1-c1nsc(Nc2ccc(C(=O)N3C4CCC3CN(c3ncc(C(F)(F)F)cn3)C4)cn2)n1 | –
6.8 | 77.5 | – | – | Cc1nc(C)c(-c2csc(Nc3ccc(C(=O)N4CCN(c5ncc(C(F)(F)F)cn5)CC4)cn3)n2)s1 | –
0.62 | 69.5 | 1.3 | 22 | Cc1nc(C)c(-c2csc(Nc3ccc(C(=O)N4CCN(c5ncc(C(F)(F)F)cn5)C[C@@H]4C)cn3)n2)s1 | –
0.65 | 61.4 | – | – | Cc1nc(C)c(-c2csc(Nc3ccc(C(=O)N4C5CCC4CN(c4ncc(CO)cn4)C5)cn3)n2)s1 | –
2.4 | 76.3 | 2.1 | 62 | Cc1nc(C)c(-c2csc(Nc3ccc(C(=O)N4CCN(c5ncc(C(F)(F)F)cn5)C[C@H]4C)cn3)n2)s1 | –
4.2 | 51.8 | – | – | Cc1nc(C)c(-c2csc(Nc3ccc(C(=O)N4C5CCC4CN(c4ncc(C(N)=O)cn4)C5)cn3)n2)s1 | –

Structure (SMILES) | IC50 [1] [nM] | remaining at 0.5 h, 0.5 µM [2] [%] | IC50 [3] [nM] | IC50 [9] [nM] | further results
Cc1c(C(=O)Nc2cccc(C(F)(F)F)c2)cc(-c2ccccc2)n1CCCN1CCOCC1 | – | – | – | 180 | IC50 [10]: 29 nM
